Measurements published in paper PMC5644278 (Alzheimer's & Dementia : Translational Research & Clinical …, 2016).

Legend:
[1] = system: healthy male subjects; assay: Adaptive tracking; assay type: in vivo, human; conditions: donepezil 10 mg oral; healthy elderly males
In short: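 Healthy males got one intranasal spray dose in a double-dummy design with oral capsules: 11 mg for young subjects, 22 or 33 mg for elderly subjects, 6 per dose, with age-matched nasal placebo. NeuroCart tests were run twice before dosing, then at 1, 2, 3, 4, 5, 6, 8 and 10 h after, in a quiet room, one subject per session. Analysis was mixed-model ANOVA: treatment, time and treatment×time fixed, subject random, baseline as covariate.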

[2] = system: healthy male subjects; assay: Treatment emergent adverse events, single dose study; assay type: in vivo, human; conditions: donepezil 10 mg oral

COc1cc2c(cc1OC)C(=O)C(CC1CCN(Cc3ccccc3)CC1)C2 (stereo not shown) [donepezil, reference compound]
adaptive tracking compared with placebo (in words) [1]: improvement
Nausea, incidence ([2]; healthy elderly males): 16.7%
Diarrhea, incidence ([2]; healthy elderly subjects): 33.3%
Vomiting, incidence ([2]; healthy elderly subjects): 16.7%
